Experimental data published in ChEMBL document CHEMBL1146656, “The monoethyl ester of meconic acid is an active site inhibitor of HCV NS5B RNA-dependent RNA polymerase” (Bioorg Med Chem Lett, 2004).

What was measured:
[1] = molecular target: T1, RNA-directed RNA polymerase (Hepacivirus hominis, UniProt O39930); test: Inhibitory potency against NS5B HCV polymerase
Method in brief: (§1)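 NS5BΔC55 (C-terminal 55-residue truncation) expressed in E. coli and purified to homogeneity, used at 5 nM in 20 mM Tris/HCl pH 7.5, 0.05% Triton X-100, 2% glycerol, 50 mM NaCl, 1 mM DTT, 5 mM MgCl2. Enzyme preincubated 20 min at 23 °C with poly(rA)/oligo(rU) (20 µg/mL final). Started with 10 µM 3H-UTP, 30 min at 23 °C. Acid-insoluble radioactivity counted. IC50 from three-parameter logistic fit; mean of 2–4 experiments.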

Hepatitis C virus = test: Tested for inhibition of HCV RNA replication in a cell-basedassay; No significant inhibition; type: functional, organism-based, Hepacivirus hominis
[2] = molecular target: T1, RNA-directed RNA polymerase; test: Inhibitory potency of compound in presence of Mg2+ ion against NS5B HCV polymerase
Method in brief: as §1, with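 “NS5B with C-terminal” for “NS5BΔC55 (C-terminal”, “truncation (ΔC55),” for “truncation)”, “purified;” for “purified to homogeneity, used at”, “nM enzyme” for “nM”, “measured;” for “counted.”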

[3] = molecular target: T1, RNA-directed RNA polymerase; test: Inhibitory potency of compound in presence of Mn2+ ion against NS5B HCV polymerase
[4] = molecular target: T1, RNA-directed RNA polymerase; test: Ability of compound to displace [3H]-DKA from NS5B HCV polymerase by 50%

T1 sequence (O39930 whole entry, the tested form may be a part): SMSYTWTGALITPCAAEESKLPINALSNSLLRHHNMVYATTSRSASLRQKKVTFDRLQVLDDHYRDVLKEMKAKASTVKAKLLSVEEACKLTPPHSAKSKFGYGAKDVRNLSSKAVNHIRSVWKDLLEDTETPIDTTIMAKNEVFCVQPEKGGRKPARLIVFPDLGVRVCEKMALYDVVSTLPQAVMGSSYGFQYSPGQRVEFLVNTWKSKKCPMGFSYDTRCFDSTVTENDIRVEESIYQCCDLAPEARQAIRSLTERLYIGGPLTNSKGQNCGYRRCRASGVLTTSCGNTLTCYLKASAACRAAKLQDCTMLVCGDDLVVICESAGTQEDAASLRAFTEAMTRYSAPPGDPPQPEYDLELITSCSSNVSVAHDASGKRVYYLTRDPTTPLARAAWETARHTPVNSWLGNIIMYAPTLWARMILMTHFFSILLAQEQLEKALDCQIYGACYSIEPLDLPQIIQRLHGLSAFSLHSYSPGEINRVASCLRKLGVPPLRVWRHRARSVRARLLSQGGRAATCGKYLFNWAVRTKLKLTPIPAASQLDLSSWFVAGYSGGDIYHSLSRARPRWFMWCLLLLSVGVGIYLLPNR

SMILES | EC50 (Hepatitis C virus) [µM] | IC50 [2] [µM] | IC50 [3] [nM] | DC50 [4] [nM] | IC50 [1] [µM]
O=C(O)c1oc(COCc2ccccc2)cc(=O)c1O | > 50 |  |  |  | > 100
CCOC(=O)c1cc(=O)c(O)c(C(=O)OCC)o1 | > 50 | > 100 | 4000 |  | > 100
CCOC(=O)c1cc(=O)c(O)co1 | > 50 |  |  |  | > 100
CCN(CC)C(=O)c1cc(=O)c(O)c(C(=O)O)o1 | > 50 |  |  |  | > 100
COC(=O)c1oc(C(=O)O)cc(=O)c1O | > 50 |  |  |  | > 100
O=C(O)c1cc(=O)c(O)c(C(=O)O)o1 | 50 | > 100 | 18000 |  | > 100

Continued, in another order:

EC50 (Hepatitis C virus) [µM] | IC50 [2] [µM] | IC50 [3] [nM] | DC50 [4] [nM] | SMILES | IC50 [1] [µM]
> 50 |  |  |  | CCNC(=O)c1cc(=O)c(O)c(C(=O)O)o1 | 24
> 50 |  |  |  | O=C(O)c1occc(=O)c1O | 51
> 50 | 23 | 1900 |  | O=C(O)c1oc2ccccc2c(=O)c1O | 
> 50 | 2.25 | 165 | 1200 | CCOC(=O)c1cc(=O)c(O)c(C(=O)O)o1 | 2.25
> 50 |  |  | 300 | O=C(O)C(=O)/C=C(\O)c1ccccc1 | 
> 50 |  |  |  | CC(C)(C)OC(=O)c1cc(=O)c(O)c(C(=O)O)o1 | 36
> 50 | 16.2 | 800 |  | CCOCc1cc(=O)c(O)c(C(=O)O)o1 | 16.2
